Where only a bound is given, the exact number is not on record here.

The target in one data set is T1, Carboxypeptidase B2 (Homo sapiens, UniProt Q96IY4).
T1 sequence (Q96IY4 whole entry): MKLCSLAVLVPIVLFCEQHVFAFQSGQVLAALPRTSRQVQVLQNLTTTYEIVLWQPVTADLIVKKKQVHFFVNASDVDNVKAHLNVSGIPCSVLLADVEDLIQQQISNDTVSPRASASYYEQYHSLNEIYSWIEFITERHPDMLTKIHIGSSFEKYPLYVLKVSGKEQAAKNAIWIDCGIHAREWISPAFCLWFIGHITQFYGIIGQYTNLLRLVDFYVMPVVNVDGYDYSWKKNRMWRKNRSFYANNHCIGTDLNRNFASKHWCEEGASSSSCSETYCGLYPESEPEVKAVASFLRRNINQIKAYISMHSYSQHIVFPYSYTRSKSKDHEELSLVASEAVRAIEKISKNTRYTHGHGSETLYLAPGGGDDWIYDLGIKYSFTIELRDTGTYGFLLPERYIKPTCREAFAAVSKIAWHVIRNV
Kind of data set: Inhibition of human TAFIa.

Data set [1] deals with T2, Carboxypeptidase N catalytic chain (Homo sapiens, UniProt P15169).
T2 sequence (P15169 whole entry): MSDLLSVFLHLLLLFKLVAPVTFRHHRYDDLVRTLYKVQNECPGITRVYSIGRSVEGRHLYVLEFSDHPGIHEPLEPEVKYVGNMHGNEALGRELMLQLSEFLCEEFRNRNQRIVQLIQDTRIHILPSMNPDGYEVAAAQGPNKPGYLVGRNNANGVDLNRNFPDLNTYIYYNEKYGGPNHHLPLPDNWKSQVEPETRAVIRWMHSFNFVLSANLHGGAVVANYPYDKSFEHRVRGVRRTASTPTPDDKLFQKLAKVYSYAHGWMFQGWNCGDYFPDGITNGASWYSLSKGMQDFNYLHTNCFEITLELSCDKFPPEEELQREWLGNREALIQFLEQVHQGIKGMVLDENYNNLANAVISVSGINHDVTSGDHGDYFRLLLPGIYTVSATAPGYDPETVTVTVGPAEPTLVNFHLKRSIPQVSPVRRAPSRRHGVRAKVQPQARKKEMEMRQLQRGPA
In words: Inhibition of human plasma carboxypeptidase N. The format is cell-free.

The next data set has as its target T3, Carboxypeptidase B (Sus scrofa, UniProt P09955).
T3 sequence (P09955 whole entry): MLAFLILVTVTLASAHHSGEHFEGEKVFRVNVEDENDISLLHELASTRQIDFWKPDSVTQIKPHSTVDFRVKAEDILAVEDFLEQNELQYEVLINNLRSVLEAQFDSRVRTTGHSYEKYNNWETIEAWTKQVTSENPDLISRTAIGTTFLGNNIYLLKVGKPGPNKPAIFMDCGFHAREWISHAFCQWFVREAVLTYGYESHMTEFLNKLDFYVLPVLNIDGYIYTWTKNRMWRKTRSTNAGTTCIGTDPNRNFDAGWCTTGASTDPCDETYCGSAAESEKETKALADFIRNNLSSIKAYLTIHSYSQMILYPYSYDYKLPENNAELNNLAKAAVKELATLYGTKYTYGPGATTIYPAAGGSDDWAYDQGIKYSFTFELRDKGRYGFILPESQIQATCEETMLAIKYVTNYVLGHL
In words: Inhibition of porcine pancreatic carboxypeptidase B.

Data set [2] is described as follows: Selectivity for bovine pancreatic carboxypeptidase A over porcine pancreatic carboxypeptidase B.
Data set [3] can be described thus: Hydrophilicity, log D of the compound. The format is physicochemical. Conditions: octanol/water.
A short description of data set [4]: Plasma clearance in dog at 0.6 mg/kg, iv. It counts as ADME, organism-based, Canis lupus familiaris. Also on record: dose 0.6 mg/kg, route intravenous. The essentials: (§1)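 Single iv bolus of 0.6 mg/kg given to a dog. Total plasma clearance, volume of distribution and terminal elimination half-life were derived from the plasma pharmacokinetics.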
The nature of data set [5]: Volume of distribution in dog at 0.6 mg/kg, iv. The format is ADME, organism-based, Canis lupus familiaris. The arrangement: dose 0.6 mg/kg, route intravenous. The conditions noted are these: in vivo, read-out: Vdss. The essentials: as §1
The nature of data set [6]: Renal elimination in dog at 0.6 mg/kg, iv by urinary excretion studies. It counts as ADME, organism-based, Canis lupus familiaris. Also on record: dose 0.6 mg/kg, route intravenous. The conditions noted are these: urine, read-out: Activity. The essentials:
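Urinary excretion study in a dog after an iv dose. Unchanged drug recovered in the urine was quantified as a percentage of the dose.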

Data set [7] is described as follows: Terminal elimination in dog at 0.6 mg/kg, iv. The format is ADME, organism-based, Canis lupus familiaris. Conditions: in vivo. Also on record: dose 0.6 mg/kg, route intravenous. The essentials:
as §1

Data set [8] can be described thus: Bioavailability in dog at 1 mg/kg, po. The format is ADME, organism-based, Canis lupus familiaris. The conditions noted are these: in vivo. The essentials: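 Oral dosing at 1 mg/kg in dog for pharmacokinetic studies. Oral bioavailability was derived relative to iv dosing.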
Data set [9] in a line: Bioavailability in rat. The format is ADME, organism-based. The conditions noted are these: in vivo.
Data set [10] in a line: Oral bioavailability in human. The format is ADME, organism-based. The conditions noted are these: in vivo. The essentials:
(§2)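 Human pharmacokinetics after iv and oral dosing. Oral bioavailability and Tmax were determined, including with and without co-administration with food.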

Data set [11] in a line: Tmax in human. It counts as ADME, organism-based. The conditions noted are these: in vivo. The essentials:
as §2

In data set [12] the test system is Oryctolagus cuniculus. In words: Antithrombotic efficacy in anesthetized rabbit assessed as inhibition of thrombus formation at 800 nM relative to control. It counts as functional. The essentials: (§3)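 Anesthetized rabbits given compound by iv infusion to reach projected free plasma levels of about 8, 80 or 800 nM. Thrombus weight (thrombus formation) was compared with vehicle-treated animals. t-PA at 10 µg/kg/min served as comparator. Group sizes were n = 3–6, with vehicle n = 5–13.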

Data set [13] concerns Oryctolagus cuniculus. Kind of data set: Inhibition of thrombus weight in iv dosed anesthetized rabbit at 80 nM relative to control. It counts as functional. The essentials:
as §3

In the case of `Cn1cnc(C[C@H](NCCN)C(=O)O)c1`, the affinity on Carboxypeptidase B2 corresponds to a Ki of 235 nM.

For `CCn1cnc(C[C@H](NCCN)C(=O)O)c1`, the inhibitory constant (Ki) (in general, the dissociation constant of the complex between target and ligand, obtained from inhibition or displacement) on Carboxypeptidase B2 amounted to 250 nM.

As to `NCCN[C@@H](Cc1c[nH]cn1)C(=O)O`, the inhibition constant (Ki) in data set [1] is more than 10000 nM.

At Carboxypeptidase B2, `CC(C)Cn1cnc(C[C@H](NCCN)C(=O)O)c1` showed an inhibition constant (Ki) of 100 nM.

As to `NCCN[C@@H](Cc1cn(Cc2ccccc2)cn1)C(=O)O`, on Carboxypeptidase B2, the Ki worked out at 269 nM.

Regarding `CCCn1cnc(C[C@H](NCCN)C(=O)O)c1`, the affinity at Carboxypeptidase B2, expressed as Ki, was 84 nM.

In turn, `CCCCn1cnc(C[C@H](NCCN)C(=O)O)c1` yielded an inhibitory constant (Ki) on Carboxypeptidase B2 of 70 nM.

In turn, `CCCn1cnc(C[C@@H](CCCN)C(=O)O)c1` registered a Ki at Carboxypeptidase B2 of more than 700 nM.

At Carboxypeptidase B2, `NCCN[C@@H](Cc1cn(CCc2ccccc2)cn1)C(=O)O` returned an inhibitory constant (Ki) of 140 nM.

With `NCCN[C@@H](Cc1cn(CC2CCC2)cn1)C(=O)O`, the Ki at Carboxypeptidase B2 stood at 124 nM.

In the case of `NCCN[C@H](Cc1c[nH]cn1)C(=O)O`, the inhibition constant (Ki) on Carboxypeptidase B2 is 17000 nM.

At Carboxypeptidase B2, `CCCCCn1cnc(C[C@H](NCCN)C(=O)O)c1` displayed an inhibition constant Ki of 160 nM.

The compound `CC(C)n1cnc(C[C@H](NCCN)C(=O)O)c1` gave a Ki on Carboxypeptidase B2 of 430 nM.

Consider `NCCN[C@@H](Cc1cn(CCCO)cn1)C(=O)O`, for which, at Carboxypeptidase B2, the inhibition constant (Ki) is 111 nM.

Regarding `NC(N)=NCCCC(CS)C(=O)O` (racemic), the figures for the inhibition constant (Ki) (at Carboxypeptidase B; on Carboxypeptidase B2; in [1]) were 0.42 nM, 4 nM and 2 nM, respectively.

Regarding `NCCCC(CS)C(=O)O` (racemic), the inhibition constant (Ki) at Carboxypeptidase B2 is 300 nM.

For `NCCCC(Cc1c[nH]cn1)C(=O)O` (racemic), affinity at Carboxypeptidase B2 was put at a Ki of 140 nM.

At Carboxypeptidase B2, `CCCn1cnc(CC(CCCN)C(=O)O)c1` (racemic) returned an inhibition constant (Ki) of 46 nM.

As for `O=C(O)C(CS)Cc1ccccc1` (racemic), the Selectivity ratio in data set [2] is more than 10000.

With `CCCn1cnc(C[C@H](CCCN)C(=O)O)c1` [UK-396,082], the affinity on Carboxypeptidase B2 corresponds to a Ki of 10 nM. Moreover, the pH-dependent lipophilicity (logD) (commonly the decadic logarithm of the distribution of all forms, ionised or not, between an organic phase and buffer at a given pH) in [3] is -2.8. Further, in data set [4], the clearance (as a rule, the volume of plasma or blood freed of the substance per unit of time) was determined as 3.1 mL/min/kg. Besides, the Vd in data set [5] was 0.35 L/kg. In addition, the dose excreted in data set [6] was found to be 96%. Also, the half-life (as a rule, how long it takes for the measured level to halve) in data set [7] was 1.4 h. Further, the bioavailability (usually the share of a dose that reaches the circulation, judged against a reference dose that is usually intravenous) in data set [8] stood at 42%; in data set [9] it was 20%; in data set [10], 23%. Further, the time to peak (Tmax) (usually the time at which the peak concentration occurs) in data set [11] is 4 h. In addition, the Inhibition – broadly, the share of the control response that was lost under treatment – with Oryctolagus cuniculus [12] is given as 36%; in the data set on Oryctolagus cuniculus [13], 37%.
